# Experimental data taken from ChEMBL document CHEMBL1132441, “Further studies on oxygenated tryptamines with LSD-like activity incorporating a chiral pyrrolidine moiety into the side chain” (J Med Chem, 1999).
# Where “and” joins values, the source holds several entries; their conditions need not be identical. Identical values can stand only once.
# Columns and labels:
# Rattus norvegicus [1] = assay: Percentage of rats selecting the drug liver at dose of 0.68 mg/kg; assay type: functional
# Summary of the method: (§1)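 Male Sprague–Dawley rats were trained in a two-lever FR50 food-reinforced task to discriminate LSD (0.08 mg/kg) or DOI (0.4 mg/kg) from saline. Test drugs were given i.p. in 0.9% saline 30 min before the session. The lever first pressed 50 times was scored as selected, and the result is the percentage of rats selecting the drug lever.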
# [2] = molecular target: 5-hydroxytryptamine receptor 2A (Rattus norvegicus) (UniProt P14842); assay: Compound was tested for binding affinity at 5-hydroxytryptamine 2A receptor sites in rat cortical homogenate using [125I]-2,5-Dimethoxy -4-iodoamphetamine (DOI).
# Summary of the method: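 Rat frontal cortex membranes were washed in 50 mM Tris-HCl pH 7.4 and preincubated at 37 °C in buffer with EDTA, pargyline, CaCl2 and ascorbate. They were incubated with [125I]DOI and test drug for 15 min at 37 °C, then filtered, and the filters were gamma-counted. Cinanserin (10 µM) defined nonspecific binding. Values come from at least three experiments, each in triplicate.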
# [3] = molecular target: 5-hydroxytryptamine receptor 2A (Rattus norvegicus, UniProt P14842); assay: Compound was tested for binding affinity using [3H]MDL-100,907 at 5-hydroxytryptamine 2A receptor sites in rat cortical homogenate.
# Summary of the method: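 Membranes (200-400 µg protein) from rat frontal cortex homogenate were incubated with 0.2 nM [3H]MDL100907 and competing drug for 15 min at 37 °C. The buffer was Tris-HCl pH 7.4 with EDTA, pargyline, CaCl2 and ascorbate. Bound and free ligand were separated by GF/C filtration and read by scintillation counting. Nonspecific binding was taken with 10 µM cinanserin. […] values come from at least three experiments, each in triplicate.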
# Rattus norvegicus [4] = assay: Percentage of rats selecting the drug liver at dose of 1.36 mg/kg; assay type: functional; summary of the method: as §1
# Rattus norvegicus [5] = assay: Percentage of rats selecting the drug liver at dose of 0.2 mg/kg; assay type: functional; summary of the method: as §1
# Rattus norvegicus [6] = assay: Percentage of rats selecting the drug liver at dose of 0.4 mg/kg; assay type: functional; summary of the method: as §1
# Rattus norvegicus [7] = assay: Substitution tests were carried out for the compound in LSD- trained rats dosed with 0.02 mg/kg drug and the binding data was reported; assay type: functional
# Rattus norvegicus [8] = assay: Substitution tests were carried out for the compound in LSD- trained rats dosed with 0.046 uM/kg drug and the binding data was reported; assay type: functional
# Rattus norvegicus [9] = assay: Percentage of rats selecting the drug liver at dose of 0.1 mg/kg; assay type: functional; summary of the method: as §1
# Rattus norvegicus [10] = assay: Substitution tests were carried out for the compound in DOI- trained rats dosed with 0.50 uM/kg drug and the binding data was reported; assay type: functional
# Summary of the method: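 Rats trained on DOI (0.4 mg/kg i.p.) versus saline under an FR50 two-lever food schedule received the test drug i.p. in saline 30 min before testing. Quantal scoring used the lever first reaching 50 presses to give %SDL. ED50 and 95% CI were obtained by the Litchfield–Wilcoxon log-probit method when a dose reached ≥80% SDL.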
# Rattus norvegicus [11] = assay: Substitution tests were carried out for the compound in LSD- trained rats dosed with 0.06 mg/kg drug and the binding data was reported; assay type: functional
# Rattus norvegicus [12] = assay: Substitution tests were carried out for the compound in DOI- trained rats dosed with 0.12 mg/kg drug and the binding data was reported; assay type: functional
# Rattus norvegicus [13] = assay: Percentage of rats selecting the drug liver at dose of 0.23 mg/kg; assay type: functional; summary of the method: as §1
# Rattus norvegicus [14] = assay: Percentage of rats selecting the drug liver at dose of 0.03 mg/kg; assay type: functional; summary of the method: as §1
# Rattus norvegicus [15] = assay: Percentage of rats selecting the drug liver at dose of 0.06 mg/kg; assay type: functional; summary of the method: as §1
# Rattus norvegicus [16] = assay: Substitution tests were carried out for the compound in LSD- trained rats dosed with 0.25 uM/kg drug and the binding data was reported; assay type: functional
# Summary of the method: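 Rats trained on LSD (0.08 mg/kg i.p.) versus saline under an FR50 two-lever food schedule received the test drug i.p. in 0.9% saline 30 min before the session. The lever first given 50 presses was scored as selected, giving %SDL. ED50 (95% CI) came from Litchfield–Wilcoxon log-probit analysis, and none was calculated where ≥50% of rats were disrupted.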
# Rattus norvegicus [17] = assay: Percentage of rats selecting the drug liver at dose of 0.12 mg/kg; assay type: functional; summary of the method: as §1
# Rattus norvegicus [18] = assay: Percentage of rats selecting the drug liver at dose of 0.08 mg/kg; assay type: functional; summary of the method: as §1
# Rattus norvegicus [19] = assay: Percentage of rats selecting the drug liver at dose of 0.04 mg/kg; assay type: functional; summary of the method: as §1
# Rattus norvegicus [20] = assay: Percentage of rats selecting the drug liver at dose of 0.01 mg/kg; assay type: functional; summary of the method: as §1
# Rattus norvegicus [21] = assay: Percentage of rats selecting the drug liver at dose of 0.02 mg/kg; assay type: functional; summary of the method: as §1
# Rattus norvegicus [22] = assay: Percentage of rats selecting the drug liver at dose of 0.16 mg/kg; assay type: functional
# Summary of the method: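 Male Sprague–Dawley rats (200-220 g) were trained in a two-lever FR 50 food-reinforced task to discriminate LSD (0.08 mg/kg) or DOI (0.4 mg/kg) from saline. Drugs were given i.p. in 0.9% saline 30 min before the session. Scoring was quantal: the lever first reaching 50 presses counted as selected, and %SDL is the percentage of rats choosing the drug lever.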
# Rattus norvegicus [23] = assay: Percentage of rats selecting the drug liver at dose of 0.65 mg/kg; assay type: functional; summary of the method: as §1
# Rattus norvegicus [24] = assay: Percentage of rats selecting the drug liver at dose of 0.33 mg/kg; assay type: functional; summary of the method: as §1
# Sequence of 5-hydroxytryptamine receptor 2A (Rattus norvegicus) (P14842 whole entry): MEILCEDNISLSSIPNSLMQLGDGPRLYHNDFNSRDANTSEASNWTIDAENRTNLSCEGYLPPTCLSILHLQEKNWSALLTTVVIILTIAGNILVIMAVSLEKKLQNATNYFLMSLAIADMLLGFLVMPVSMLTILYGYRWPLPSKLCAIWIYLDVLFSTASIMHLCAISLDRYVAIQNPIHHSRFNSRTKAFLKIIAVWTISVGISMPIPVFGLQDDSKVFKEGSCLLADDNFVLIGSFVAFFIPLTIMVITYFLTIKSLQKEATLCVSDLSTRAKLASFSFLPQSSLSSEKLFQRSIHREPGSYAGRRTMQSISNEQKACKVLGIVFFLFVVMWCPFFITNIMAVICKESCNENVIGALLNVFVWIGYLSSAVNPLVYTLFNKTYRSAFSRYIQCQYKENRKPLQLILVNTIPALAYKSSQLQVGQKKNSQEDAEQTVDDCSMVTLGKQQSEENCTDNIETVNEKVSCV
# Sequence of 5-hydroxytryptamine receptor 2A (P14842 whole entry): as above
compound,measurement,setting,value
COc1ccc2[nH]cc(C3CCN(C)C3)c2c1 (stereo not given),SDL,Rattus norvegicus [1],33% and 14%
same,K0.5,[2],150 nM
same,Ki,[3],1300 nM
same,SDL,Rattus norvegicus [4],50%
COc1cc(CC(C)N)c(OC)cc1I (stereo not given),SDL,Rattus norvegicus [5],89%
same,SDL,Rattus norvegicus [6],100%
same,ED50,Rattus norvegicus [7],0.12 µmol/kg
same,ED50,Rattus norvegicus [8],0.28 µmol/kg
same,SDL,Rattus norvegicus [9],56%
CN1CCC[C@@H]1Cc1c[nH]c2cc(O)ccc12,ED50,Rattus norvegicus [10],0.47 µmol/kg
same,K0.5,[2],13 nM
same,ED50,Rattus norvegicus [11],0.06 µmol/kg
same,ED50,Rattus norvegicus [12],0.11 µmol/kg
same,SDL,Rattus norvegicus [13],100%
same,Ki,[3],210 nM
same,SDL,Rattus norvegicus [14],30%
same,SDL,Rattus norvegicus [15],40% and 14%
same,ED50,Rattus norvegicus [16],0.25 µmol/kg
same,SDL,Rattus norvegicus [17],64% and 43%
COc1ccc2[nH]cc(CCN(C)C)c2c1 [MEBUFOTENIN],K0.5,[2],21 nM
same,Ki,[3],1600 nM
COc1ccc2[nH]cc(C[C@@H]3CCCN3C)c2c1,K0.5,[2],64 nM
same,Ki,[3],> 9400 nM
CN1CCC(c2c[nH]c3cccc(O)c23)C1 (stereo not given),K0.5,[2],82 nM
same,Ki,[3],440 nM
CCN(CC)C(=O)[C@@H]1C=C2c3cccc4[nH]cc(c34)C[C@H]2N(C)C1 [LYSERGIDE],SDL,Rattus norvegicus [18],100%
same,ED50,Rattus norvegicus [7],0.012 µmol/kg
same,SDL,Rattus norvegicus [19],81%
same,SDL,Rattus norvegicus [20],46%
same,ED50,Rattus norvegicus [8],0.026 µmol/kg
same,SDL,Rattus norvegicus [21],78%
COc1ccc2[nH]cc(C[C@H]3CCCN3C)c2c1,ED50,Rattus norvegicus [10],0.32 µmol/kg
same,SDL,Rattus norvegicus [18]; 0.08 mg/kg,20% and 43%
same,K0.5,[2],9.5 nM
same,SDL,Rattus norvegicus [22],63%
same,SDL,Rattus norvegicus [23],100%
same,ED50,Rattus norvegicus [11],0.14 µmol/kg
same,ED50,Rattus norvegicus [12],0.11 µmol/kg
same,Ki,[3],400 nM
same,ED50,Rattus norvegicus [16],0.44 µmol/kg
same,SDL,Rattus norvegicus [24],82% and 88%
CN1CCC[C@H]1Cc1c[nH]c2cc(O)ccc12,K0.5,[2],290 nM
same,Ki,[3],4700 nM
CN(C)CCc1c[nH]c2cccc(O)c12 [PSILOCIN],K0.5,[2],6 nM
same,Ki,[3],390 nM
